Screens from PubChem.
The list is not random: actives were taken first. Their share in the collection is about 3.8%.
Measles CPE = compounds protecting cells from measles virus cytopathic effect, primary screen, measles RdRp inhibitor project, single point, MLSMR library, absorbance. actives 1.5% (n = 140,000). Measles virus-infected cells, CPE protection. protection (pct of control), % at 4 µM. AID 841, 2007; in the data active means protection mostly above about 24%, no sharp cut-off; inactive means mostly below about 26%
RAM inhibit = inhibitors of the yeast RAM network, primary screen, dse1pr::URA3 reporter, 5-FOA selection | inhibition, % at 50 µM | S. cerevisiae dse1pr::URA3 reporter, 5-FOA growth OD615, 2 d; analog-sensitive cbk1-as2 kinase mutant strain | actives 1.8% (n = 190,000) | AID 868, 2007;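 active means inhibition above a set limit, 3 SD over mean compound inhibition, cut at about 8.4% in these data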;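 further: 0% = DMSO-only wells with no growth and 100% = 10 µM 1-NA-PP1 full growth; inhibition rescues growth on 5-FOA so higher OD means more RAM inhibition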
BB579 growth dn = growth inhibitors of yeast BB579 in restrictive medium, primary screen, yeast lifespan-shortening project, S. cerevisiae; OD615, 48 h; inhibition, % at 10 µM; actives 0.51% (n = 140,000); AID 804, 2007;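 active means inhibition above a set limit, 3 SD over the mean compound inhibition, cut at about 44% in these data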
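Test system: DeaD yeast strain BB579 / Buffer or medium: restrictive glucose-based CSMM-D medium / Doses: single 10 µM dose / Schedule: 4 h cell preincubation, 48 h compound exposure, 30 °C humidified / Technique: culture absorbance at 615 nm / Controls: amphotericin B positive control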
Yeast lifespan up = compounds extending yeast replicative lifespan, primary screen, S. cerevisiae, OD615; actives 0.68% (n = 130,000); AID 775, 2007; S. cerevisiae growth with nicotinamide; deaD strain in restrictive glucose medium; inhibition of the nicotinamide effect, % at 10 µM;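 active means inhibition above a set limit, placed 3 SD over the median of all compounds, cut at about 26% in these data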;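 further: 0% = nicotinamide-treated wells and 100% = cells grown without nicotinamide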
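Assay system: engineered S. cerevisiae DeaD replicative-lifespan strain, galactose-grown log-phase cells; Buffer or medium: CSMM-D glucose medium, restrictive; Probe or stimulus: nicotinamide 1.5 mM; Compound: single dose 10 µM compound, 0.25% DMSO; Schedule: 4 h preincubation then 48 h treatment at 30 °C; Technique: OD615 measurement.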
An asterisk follows results filed as active; x = no result shown.

SMILES	Measles CPE	RAM inhibit	BB579 growth dn	Yeast lifespan up
Oc1c(N=Nc2ccccn2)ccc2ccccc12	3	1	96*	-12
COc1ccc2c(CC(=O)Nc3ccc(OC)nc3)coc2c1	x	1	x	x
CNc1nnc(-c2cc3cc(Cl)ccc3oc2=O)s1	1	4	57*	-12
CC1=NNC(=O)C1CCC(=O)N/N=C/C(Br)=C/c1ccccc1 (stereo not drawn)	7	-1	-1	35*
CCn1c(=O)cc(OCC(=O)NCCc2cccc(C)c2)c2ccccc21	x	4	x	x
Cc1nnc(N2C(=O)c3cccc4cccc(c34)C2=O)s1	27	2	15	-15
CCOC(=O)c1cnc(SC2CC(=O)N(c3cccc(OC)c3)C2=O)nc1N (stereo not drawn)	29	10*	-18	3
O=[N+]([O-])c1cc(S(=O)(=O)N2CCCCC2)ccc1NCCCN1CCOCC1	x	0	x	x
CC(=O)c1c(C)oc2ccc(N(C(=O)C3CCCCC3)S(=O)(=O)c3cc([N+](=O)[O-])ccc3C)cc12	17	9.7*	-31	-2
COc1cc(C2CC(=O)c3c(O)cc(O)cc3O2)ccc1O (stereo not drawn)	x	2	x	x
COCCSc1ccccc1C(=O)N1CCN(Cc2ccc3c(c2)OCO3)CC1	51*	1	2	-7
O=c1c(Cl)c(Cl)cnn1-c1ccccc1	0	3	16	40*
Cc1cc(/C=N/NC(=O)c2ccncc2)c(C)n1-c1ccccc1	14	1	-13	-2
CC1=CN2C(=N)/C(=C/c3ccc([N+](=O)[O-])o3)C(=O)N=C2S1	0	4	20	33*
COc1ccc(C(=O)Nc2ccc(C(=O)OCC(=O)c3ccccc3)cc2)cc1	8	1	-13	-18
CC(C)(C)N=C1SCC(C)(/C=N/O)S1 (stereo not drawn)	55*	0	-15	-7
C/C(=N\NC(=O)CSCc1ccc([N+](=O)[O-])cc1)c1cccc(Br)c1	35*	4	-16	8
Cc1cc(C)c(C#N)c(Oc2ccccc2Br)n1	x	2	x	x
CC(C)(C)C(=O)N1N=C(c2ccc(NS(C)(=O)=O)cc2)CC1c1cccs1 (stereo not drawn)	x	2	x	x
CCNC(=O)c1ccccc1SCC(=O)Nc1ccc(F)cc1	x	0	x	x
COc1ccc(CCN2C(=O)C(Oc3ccccc3)C2c2ccc3c(c2)OCO3)cc1 (stereo not drawn)	16	4	-14	2
CCOc1ccc(-c2cc(C(=O)OC)[nH]n2)cc1	x	0	x	x
COC(=O)c1cc(OC)c(OC)cc1NC(=O)C(C)Sc1ccc(C)cc1 (stereo not drawn)	1	3	-42	-1
O=C(c1ccc(C(F)(F)F)cc1)N1CCC(=O)N(C(COCc2ccc(Cl)cc2)Cc2ccccc2)CC1 (stereo not drawn)	4	9.8*	-45	11
COc1ccc(C2CC(c3ccccc3)=NN2C(=O)CSc2ncccn2)cc1 (stereo not drawn)	12	11*	-20	-1
SMILES	Measles CPE	RAM inhibit	BB579 growth dn	Yeast lifespan up
OCCC1CN(Cc2cccc3nonc23)CCN1C1CCCCC1 (stereo not drawn)	x	1	x	x
COc1ccc(CCNC(=O)c2c(O)c3cccc4c3n(c2=O)CC4)cc1	0	8.5*	-55	30
CCc1noc(C)c1C(=O)N1CCCC(CCC(=O)NCc2ccc(F)c(F)c2)C1 (stereo not drawn)	x	2	x	x
CCNC(=O)C12CCC(C)(c3nc4cc(C)c(C)cc4nc31)C2(C)C (stereo not drawn)	x	1	x	x
N/C(=N\c1nc2c(c(=O)[nH]1)CCC2)Nc1ccccc1	48*	1	-18	-4
Cc1cccc(N(C(=O)c2csnn2)C(C(=O)NC(C)(C)C)c2cccs2)c1 (stereo not drawn)	5	1	-22	-21
CCOC(=O)c1c(C)nc2sc(C(=O)Nc3ccc(C(C)=O)cc3)c(N)c2c1-c1ccc(OC)cc1	1	6	-42	2
Cc1ccccc1OCC(=O)Nc1ccccc1-c1ccccc1NC(=O)COc1ccccc1C	4	9.4*	-10	8
CCOc1ccccc1-n1nnnc1SCc1nc2ccccc2s1	14	9.9*	-65	12
CCCC(=O)C1C(=O)CC(C)(C)C(c2cc(C)no2)C1=O (stereo not drawn)	4	0	-48	56*
Cc1ccc(S(=O)(=O)NNC(=O)C(O)(c2ccccc2)c2ccccc2)cc1	10	3	-18	4
COc1ccccc1NC(=O)/C(=C/c1cccc([N+](=O)[O-])c1)c1ccccc1	12	11*	-14	-3
CN1C(=O)C(Cl)(Cl)C(=O)c2ccccc21	5	1	-47	47*
CCOC(=O)c1cnc(SC)nc1Oc1cccc(NS(=O)(=O)c2ccc(Cl)cc2)c1	8	9.2*	-62	7
CCOc1ccc(OCC)c(NC(=O)C2CCCN(c3nc(C)cc(C)n3)C2)c1 (stereo not drawn)	23	0	-15	-4
O=[N+]([O-])c1ccc(C2Oc3ccccc3C3CC(c4ccccc4)=NN32)s1 (stereo not drawn)	19	0	96*	-5
CCCCN1C(=O)/C(=c2\sc3nc(=O)c(-c4ccccc4)nn3c2=O)c2ccccc21	18	2	-31	-8
COc1ccccc1NS(=O)(=O)c1cc(NC(=O)/C=C/c2cccs2)ccc1N1CCOCC1	33	4	-23	7
Cc1ccsc1C(C(=O)NC(C)(C)C)N(C(=O)c1csnn1)c1ccccc1 (stereo not drawn)	x	10*	x	x
CCCCCCCCn1c(=O)c(C(=O)OCC)c(O)c2ccccc21	18	0	16	39*
COc1cc(CNc2ccc(C(=O)O)cc2)cc(Br)c1OCC(=O)NC(C)(C)C	35*	6	-36	0
COc1cc(CNCCNC(=O)c2nonc2N)ccc1OCc1ccc(Cl)cc1	x	1	x	x
CCc1ccc(S(=O)(=O)NCCc2cn3ccsc3n2)s1	7	0	46*	11
O=C(CN(Cc1ccco1)C(=O)CNS(=O)(=O)c1ccc(F)cc1)NCCc1ccccc1	39*	5	-8	3
Cc1cc(C(=O)CSc2n[nH]c(N)n2)c(C)n1-c1ccccc1	26*	1	-78	-12
SMILES	Measles CPE	RAM inhibit	BB579 growth dn	Yeast lifespan up
Cc1cccc(NC(=S)NCCC(c2ccccc2)c2ccccc2)c1	15	7	32	2
Cc1cnc(NC(=O)COc2cccc3c2OC(C)(C)C3)s1	65*	1	-29	-20
O=C(NC(=S)Nc1nc2ccccc2s1)c1ccco1	10	8.8*	-17	2
Cc1ccc(S(=O)(=O)C2C(=O)N(C)C3(C)CC2c2ccccc2O3)cc1C (stereo not drawn)	8	4	-32	-2
CC(C)(C)C1c2[nH]c3ccccc3c2CCN1Cc1cccc(OCCO)c1 (stereo not drawn)	x	0	x	x
Cc1cc2occ(CC(=O)Nc3nnc(C4CC4)s3)c2cc1C	3	3	-31	-1
